ChEMBL document CHEMBL1148446, “New analogues of amonafide and elinafide, containing aromatic heterocycles: synthesis, antitumor activity, molecular modeling, and DNA binding properties” (J Med Chem, 2004)

Assays:
HT-29 = assay: In vitro cytotoxicity against human colon carcinoma (HT-29) cell line; assay type: functional, cell-based
How it was run: (§1)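 MTT assay on log-phase cells kept at 37 °C, 5% CO2. Seeded at 2.5 × 10³ cells/well; compound added 24 h later as serial PBS dilutions of a 1 × 10⁻⁵ M DMSO stock. Exposure 72 h, then MTT (1 mg/mL in PBS) for 4 h, DMSO solubilization, absorbance at 570 nm. PBS negative control, doxorubicin positive control. At least three experiments; IC50 = concentration reducing growth to 50% of control.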

HeLa = assay: In vitro cytotoxicity against human cervical carcinoma (HeLa) cell line; assay type: functional, cell-based; how it was run: as §1
PC-3 = assay: In vitro cytotoxicity against human prostate carcinoma (PC-3) cell line; assay type: functional, cell-based; how it was run: as §1
Mus musculus = assay: In vivo antitumor activity in mice infected with HT-29 cells; assay type: functional
How it was run: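 HT-29 xenografts: 10⁶ cells/0.1 mL DMEM injected sc into the back of athymic nu/nu mice. At ~0.1 cm³ tumors, randomized to 4 control and 4 treated. Dosing 5 mg/kg ip in sterile 0.9% NaCl, daily for 4 days then 10 days off (14-day cycles), up to 60 days; controls given vehicle. Tumors measured 1–2×/week; V = (Dd²)/2.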

Compound | IC50 (HT-29) [nM] | IC50 (HeLa) [nM] | IC50 (PC-3) [nM] | Reduction (Mus musculus) [%]
O=C1c2cccc3c2c(cc2ccsc23)C(=O)N1CCNCCCNCCN1C(=O)c2cccc3c2c(cc2ccsc23)C1=O | 1940 | 1040 | 400 | –
O=C1c2cccc3c2c(cc2ccoc23)C(=O)N1CCNCCCNCCN1C(=O)c2cccc3c2c(cc2ccoc23)C1=O | 6.8 | 44 | 500 | ~80
CN(CCCN(C)CCN1C(=O)c2cccc3c2c(cc2ccoc23)C1=O)CCN1C(=O)c2cccc3c2c(cc2ccoc23)C1=O | 710 | 2580 | 12600 | –
CN(C)CCN1C(=O)c2cccc3c2c(cc2occc23)C1=O | 550 | 140 | 164 | –
O=C1c2cccc3c2c(cc2sccc23)C(=O)N1CCNCCCNCCN1C(=O)c2cccc3c2c(cc2sccc23)C1=O | 47 | 160 | 930 | –
O=C1c2cccc3c2c(cc2occc23)C(=O)N1CCNCCCNCCN1C(=O)c2cccc3c2c(cc2occc23)C1=O | 370 | 730 | > 100000 | –
CN(CCCN(C)CCN1C(=O)c2cccc3c2c(cc2sccc23)C1=O)CCN1C(=O)c2cccc3c2c(cc2sccc23)C1=O | 270 | 210 | 1420 | –
CN(C)CCN1C(=O)c2cccc3c2c(cc2ccsc23)C1=O | 750 | 860 | 1190 | –
CN(C)CCN1C(=O)c2cccc3c2c(cc2sccc23)C1=O | 1150 | 800 | 3500 | –
CN(CCCN(C)CCN1C(=O)c2cccc3c2c(cc2ccsc23)C1=O)CCN1C(=O)c2cccc3c2c(cc2ccsc23)C1=O | 390 | 570 | 2500 | –
CN(C)CCN1C(=O)c2cccc3c2c(cc2ccoc23)C1=O | 2690 | 4300 | 5580 | –
